For orientation: Inhibition means the drop in the measured response relative to a control, in per cent. In general, pKB refers to the KB on a negative log10 scale, so that one unit is a factor of ten. One may read the IC50 as the point on the concentration scale where inhibition reaches its midpoint.

One assay is filed under the species Cavia porcellus. Nature of the assay: Percent inhibition LTD4-induced contraction of guinea pig ileum at 1 uM of concentration. It is filed as functional. In outline: (§1)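 Percent reduction of LTD4-induced contraction of isolated ileum from male Hartley guinea pigs (200-400 g). The antagonist was tested at the single concentration stated, and contraction was measured isometrically as grams of force.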
In the case of `CCCc1c(OCCCc2nnn[nH]2)ccc(C(C)=O)c1O`, the Inhibition is recorded as 15%.

The test system of a further assay is Cavia porcellus. Put plainly: Bronchospastic activity to prevent increase in total pulmonary impedance (TPI) in guinea pig when administered intravenously. It is filed as functional. In outline:
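Anesthetized male Hartley guinea pigs (200-400 g), body temperature kept normal on an isothermal pad. Total pulmonary impedance was recorded with pressure transducers. LTD4 was given iv as randomized doses to build dose-response curves. The antagonist was given intravenously.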
The compound `CCCc1c(OCCCCCCc2nn[nH]n2)ccc(C(C)=O)c1O` displayed an Increase of 27.1%. On the same count and under the same terms, the figure for `CCCc1c(OCCCCc2nnn[nH]2)ccc(C(C)=O)c1O` [TOMELUKAST] is 2.2%; for `CCCc1c(OCCCCCc2nn[nH]n2)ccc(C(C)=O)c1O` it is 25.6%.

The next assay relates to cysteinyl leukotriene receptor (Cavia porcellus). Put plainly: Inhibition of LTD4-induced contraction of guinea pig ileum.
As to `CCCc1c(OCCCCC(=O)O)ccc(C(C)=O)c1O`, the pKB is 5.8. On the same count and under the same terms, the figure for `CCCc1c(OCCCCCCC(=O)O)ccc(C(C)=O)c1O` is 5.7; for `CCCc1c(OCCCCCC(=O)O)ccc(C(=O)CC)c1O` it is 6.1; for `CCCc1c(OCCCCCCc2nn[nH]n2)ccc(C(C)=O)c1O` it is 7.1. In the case of `CCCc1c(OCCCCCC(=O)O)ccc(C(C)=O)c1O`, the pKB is 6.

The compound `CCCc1c(OCCCCCCCCC(=O)O)ccc(C(C)=O)c1O` displayed a pKB of 5.8. On the same count and under the same terms, the figure for `CCCc1c(OCCCCCc2nn[nH]n2)ccc(C(C)=O)c1O` is 6.6; for `CCCc1c(OCCCCCCCc2nn[nH]n2)ccc(C(C)=O)c1O` it is 7.

The next assay is filed under the species Cavia porcellus. Nature of the assay: Percent inhibition LTD4-induced contraction of guinea pig ileum at 30 uM of concentration. It is filed as functional. In outline: as §1
As to `CCCc1c(OCCC(=O)O)ccc(C(C)=O)c1O`, the Inhibition turned out to be 23%.

`CCCc1c(OCC(=O)O)ccc(C(C)=O)c1O` yielded an Inhibition of 8%. On the same count and under the same terms, in the case of `CCCc1c(OCc2nn[nH]n2)ccc(C(C)=O)c1O` it was 28%; in that of `CCCc1c(OCCCC(=O)O)ccc(C(C)=O)c1O`, 43%.

The species entered for a further assay is Cavia porcellus. Nature of the assay: Percent inhibition LTD4-induced contraction of guinea pig ileum at 3 uM of concentration. The format is functional. In a few lines: as §1
Compound `CCCc1c(OCCCCCCCCCCC(=O)O)ccc(C(C)=O)c1O` returned an Inhibition of 79%. Still for that read-out and setting: the figure for `CCCc1c(OCCCCCCCCCCCCc2nn[nH]n2)ccc(C(C)=O)c1O` is 47%.

The compound `CCCc1c(OCCCCCC(=O)O)ccc(C(=O)OC)c1O` had an Inhibition of 21%. `CC(=O)c1ccc(OCCCCCC(=O)O)cc1O` registered an Inhibition of 11%. On the same count and under the same terms, the figure for `CCCc1c(OCCCCCC#N)ccc(C(C)=O)c1O` is 0%; for `C=CCc1c(OCCCCCC(=O)O)ccc(C(C)=O)c1O` it is 29%; for `CCCc1cc(C(C)=O)ccc1OCCCCCC(=O)O` it is 0%.

The species entered for the next assay is Cavia porcellus. Put plainly: Percent inhibition LTD4-induced contraction of guinea pig ileum at 10 uM of concentration. It is filed as functional. In outline: as §1
For the compound `CCCc1c(OCCCCCC(=O)O)ccc(O)c1C(C)=O`, the Inhibition turned out to be 0%.

For a further assay, the species on record is Cavia porcellus. Put plainly: Negative logarithm of compound concentration that reduced an LTD4-induced contraction of guinea pig ileum by 50%. It is filed as functional. In a few lines: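 Ileum from male Hartley guinea pigs (200-400 g), with isometric tension recorded. Two, three or four antagonist concentrations were tested on a single ileum against a submaximal LTD4 contraction. The concentration giving 50% inhibition was extrapolated by linear regression and expressed as -log IC50.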
The compound `CCCc1c(OCCCCCCCCc2nn[nH]n2)ccc(C(C)=O)c1O` gave an IC50 of 0.316 µM.

Compound `CCCc1c(OCCCCCCCCCCc2nn[nH]n2)ccc(C(C)=O)c1O` gave an IC50 of 3.16 µM. On the same count and under the same terms, the figure for `CCCc1c(OCCCCCCCCCC(=O)O)ccc(C(C)=O)c1O` is 0.794 µM.

In the case of `CCCc1c(OCCCCCCCC(=O)O)ccc(C(C)=O)c1O`, the midpoint of inhibition, the IC50, lay at 0.794 µM.

The compound `CCCc1c(OCCCCCCCCCc2nn[nH]n2)ccc(C(C)=O)c1O` showed an IC50 of 0.251 µM. On the same count and under the same terms, in the case of `CCCc1c(OCCCCCCN(C)C)ccc(C(C)=O)c1O` it was 6.31 µM; in that of `CCCc1c(OCCCCCCN2CCOCC2)ccc(C(C)=O)c1O`, 3.16 µM.

Regarding `CCCc1c(OCCCCCCN2CCN(C)CC2)ccc(C(C)=O)c1O`, the IC50 is 5.01 µM. Same read-out and setting: in the case of `CCCc1c(OCCCCCCO)ccc(C(C)=O)c1O` it was 3.98 µM.

The values above are taken from ChEMBL document CHEMBL1123719, “Leukotriene receptor antagonists. 1. Synthesis and structure-activity relationships of alkoxyacetophenone derivatives” (J Med Chem, 1987).
